High-throughput results from PubChem.
Pf Dd2 inh = P. falciparum Dd2 growth inhibitors, primary screen, SYBR Green fluorescence, single dose replicates; 72 h; active compounds read low; activity change, % at 10 µM; 94,000 compounds, 2.3% hits; in the data active = activity change below about -80%
IDH1 R132H inh = inhibitors of IDH1 R132H reductase, primary screen, biochemical, plate reader, single point. Isocitrate dehydrogenase [NADP] cytoplasmic (Homo sapiens), O75874. AID 624101, 2012. diaphorase/resazurin fluorescence, 60 min. inhibition, % at 10 µM. 70,000 compounds, 0.18% hits; in the data active = inhibition above about 34%
T cruzi growth = T. cruzi intracellular proliferation inhibitors, primary screen, cell-based, beta-gal Tulahuen parasites, NIH3T3 host, luminescence. inhibition, % at 8.34 µM. T. cruzi beta-gal in NIH3T3, GalScreen luminescence, 90 h. AID 624255, 2012. 77,000 compounds, 5.9% hits;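 active = mean inhibition above about 93%, with at least 55% of replicates each passing it, limit read from the data, passing the limit was not always enough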
GASC1 inh = inhibitors of GASC-1 (KDM4C) histone demethylase, primary screen, biochemical, single concentration HTS | Lysine-specific demethylase 4C (Homo sapiens), Q9H3R0 | GST-KDM4C 2-372, H3K9me3 peptide, LANCE TR-FRET | inhibition, % at 12.5 µM | 96,000 compounds, 0.15% hits | AID 720574, 2013;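 active = mean replicate inhibition above about 25%, with at least 55% of replicates also reaching it, limit read from the data, passing the limit was not always enough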
Target sequence (Q9H3R0 2-372 limits assumed): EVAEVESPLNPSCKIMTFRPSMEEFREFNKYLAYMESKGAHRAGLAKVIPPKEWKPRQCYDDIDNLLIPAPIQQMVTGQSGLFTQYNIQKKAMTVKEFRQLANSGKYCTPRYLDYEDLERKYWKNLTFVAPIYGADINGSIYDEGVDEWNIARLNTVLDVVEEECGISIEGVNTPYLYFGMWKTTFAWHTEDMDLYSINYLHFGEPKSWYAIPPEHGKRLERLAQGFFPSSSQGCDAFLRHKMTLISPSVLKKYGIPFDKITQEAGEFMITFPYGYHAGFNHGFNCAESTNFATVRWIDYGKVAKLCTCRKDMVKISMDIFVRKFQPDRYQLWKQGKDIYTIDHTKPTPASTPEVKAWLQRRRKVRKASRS
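Compound: one test concentration per compound; Material: GST-GASC-1 enzyme fragment 2-372; Amount: GASC-1 enzyme at 10 nM final in reaction; Also added: H3K9me3 peptide substrate, Fe(II), 2-oxoglutarate; Technique: LANCE TR-FRET; Times: 30 min demethylation and 1 h detection at room temperature.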
Numbers stand for hits; - = inactive; . = no result shown; ! = not confirmed by another sample. An excerpt weighted towards active compounds, which were near 5.9% of everything screened.

SMILES	Pf Dd2 inh	IDH1 R132H inh	T cruzi growth	GASC1 inh
C=C(Oc1cccc(C(=O)O)c1)C(=O)O	.	-	.	.
CCC(=O)N1CC2(C1)[C@H](c1ccc(-c3cccc(OC)c3)cc1)[C@H](CO)N2C(C)=O	-	.	.	-
CC(Oc1ccc(Cl)cc1Cl)C(=O)Nc1cccc(Cl)c1N1CCOCC1 (stereo not given)	.	-	.	.
N#C[C@H]1[C@@H](c2ccc(C#Cc3cccc(F)c3)cc2)[C@@H](CO)N1C(=O)C1CCC1	-	.	.	-
COc1ccc2c3c(n(C)c2c1)[C@@H](CO)NCC31CN(Cc2ccc(-c3ccccn3)cc2)C1	-89	.	.	-
O=C(NO)c1cccc(C(=O)N/N=C/c2cc(O)ccc2O)c1	.	-	.	.
C[C@H](CO)N1C[C@H](C)[C@@H](CN(C)C(=O)Nc2cccc(Cl)c2Cl)OCc2ccccc2-c2ccccc2C1=O	-84	.	.	-
C[C@H]1CN([C@@H](C)CO)C(=O)c2c(c3ccccc3n2C)-c2ccccc2CO[C@@H]1CN(C)Cc1ccc(-c2ccccc2)cc1	-92	.	.	-
O=S(=O)(NCc1ccccn1)c1ccc(Cl)c(Cl)c1Cl	.	-	.	.
C[C@@H]1CN([C@H](C)CO)C(=O)c2c(c3ccccc3n2C)-c2ccccc2CO[C@H]1CN(C)Cc1ccc(Cl)c(Cl)c1	-89	.	.	-
Cc1cc([N+](=O)[O-])ccc1NC(=O)CSc1nnnn1-c1ccccc1	.	-	.	.
C[C@@H]1CN([C@@H](C)CO)C(=O)c2cccc(NC(=O)CCCCCC(=O)Nc3ccccc3N)c2O[C@@H]1CN(C)C(=O)Nc1ccc(C(F)(F)F)cc1	-90.5	.	.	-
C[C@@H]1CN([C@H](C)CO)C(=O)c2c(c3ccccc3n2C)-c2ccccc2CO[C@@H]1CN(C)Cc1cccc2c1OCCCO2	-84	.	.	-
N#Cc1cccc(-c2ccc(C3[C@@H]4CN(Cc5ccccc5)C[C@H]3N4)cc2)c1 (stereo not given in full)	-91!	.	.	-
COc1ccc(OCC(O)Cn2cnc3ccccc32)cc1 (stereo not given)	.	-	.	.
COc1ccc2c3c([nH]c2c1)[C@H](CO)N(Cc1ccncc1)CC31CCN(Cc2ccc(-c3ccccn3)cc2)CC1	-89	.	.	-
Cc1noc(C)c1S(=O)(=O)Nc1cccc2c1O[C@@H](CN(C)Cc1ccccc1)[C@@H](C)CN([C@H](C)CO)C2=O	-	-	-	-
COc1ccc(NC(=O)c2ccco2)cc1NC(=S)NC(=O)c1ccc(-c2cccc(Cl)c2)o1	.	-	.	.
Cc1ccc(S(=O)(=O)N(C)C[C@@H]2OCCCC[C@@H](C)Oc3ccc(NC(=O)Nc4ccccc4)cc3C(=O)N([C@@H](C)CO)C[C@@H]2C)cc1	-90.9	.	-	-
COc1ccc(-c2ccc3c(c2)[C@@H]2[C@@H](CCN2S(=O)(=O)C2=NC(C)C=N2)[C@H](CO)N3C)cc1 (stereo not given in full)	-	.	-	-
CCC(=O)N1CC2(C1)[C@@H](c1ccc(-c3cccc(OC)c3)cc1)[C@@H](CO)N2C(C)=O	-90	.	.	-
CN(C)C(=O)C[C@H]1C[C@@H]2c3cc(NS(=O)(=O)c4ccc(F)cc4)ccc3O[C@@H]2[C@H](CO)O1	-	-	-	-
CCC(=O)N1CC2(C1)CN(Cc1ccccc1Cl)[C@H](CO)c1[nH]c3cc(OC)ccc3c12	-85	.	.	-
COc1ccc2c3c(n(C)c2c1)[C@H](CO)NCC31CCN(Cc2ccc(-c3ccccn3)cc2)CC1	-88	.	.	-
Cc1ccc(S(=O)(=O)N(C)C[C@@H]2OCCCC[C@H](C)Oc3ccc(NC(=O)Nc4ccccc4)cc3C(=O)N([C@@H](C)CO)C[C@H]2C)cc1	-91.6	.	-	-
SMILES	Pf Dd2 inh	IDH1 R132H inh	T cruzi growth	GASC1 inh
CC(C)CC#Cc1ccc([C@@H]2[C@@H](CO)N3CCCCN(C(=O)c4ccc5c(c4)OCO5)C[C@@H]23)cc1	-	.	-	-
Cc1ccccc1-c1ccc(C2[C@@H]3CN(Cc4cccnc4)C[C@H]2N3)cc1 (stereo not given in full)	-90!	.	.	-
O=C(CCCCCC(=O)N/N=C/c1ccc(Br)s1)NO	.	-	.	.
COc1ccc2c3c([nH]c2c1)[C@H](CO)N(C(=O)Nc1ccc(F)cc1)CC31CCN(S(=O)(=O)c2ccc(C)cc2)CC1	-82.3	.	.	-
N#C[C@H]1[C@H](c2ccc(C#CC3CCCC3)cc2)[C@H](CO)N1S(=O)(=O)c1ccccc1	-	.	-	-
C[C@@H]1CN([C@@H](C)CO)S(=O)(=O)c2ccc(C#Cc3cccc(F)c3)cc2O[C@H]1CN(C)C(=O)NC1CCCCC1	-	-	.	-
C[C@@H]1CN([C@@H](C)CO)C(=O)c2c(c3ccccc3n2C)-c2ccccc2CO[C@@H]1CN(C)C(=O)Nc1ccnc(N2CCOCC2)c1	-	.	.	-
